According to ChEMBL document CHEMBL4229424, “Design, synthesis and anticancer evaluation of acridine hydroxamic acid derivatives as dual Topo and HDAC inhibitors” (Bioorg Med Chem, 2018):
Calls of active or inactive are those of the source. The calls are words filed in the database; no cut-off is given here.

Experiments:
MDA-MB-231 = experiment: Antiproliferative activity against human MDA-MB-231 cells after 48 hrs by MTT assay; assay type: functional, cell-based; details: MDA-MB-231, 48 h
In short: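 Cells seeded at 5-10 × 10^3 per well and left 12 h at 37 °C, then given a range of concentrations (DMSO as blank) for 48 h. MTT (5 mg/mL) added for 4 h, formazan dissolved in DMSO, absorbance read at 490 nm. IC50 taken from dose-response curves of at least three independent experiments, mean ± SD.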

[1] = molecular target: DNA topoisomerase 2-alpha (Homo sapiens) (UniProt P11388); experiment: Inhibition of human topoisomerase 2alpha expressed in Escherichia coli assessed as reduction in supercoiled pBR322 plasmid DNA relaxation at 50 to 100 uM after 10 to 15 mins by ethidium bromide staining based agarose gel electrophoresis
DNA topoisomerase 2-alpha (Homo sapiens), sequence (P11388 whole entry): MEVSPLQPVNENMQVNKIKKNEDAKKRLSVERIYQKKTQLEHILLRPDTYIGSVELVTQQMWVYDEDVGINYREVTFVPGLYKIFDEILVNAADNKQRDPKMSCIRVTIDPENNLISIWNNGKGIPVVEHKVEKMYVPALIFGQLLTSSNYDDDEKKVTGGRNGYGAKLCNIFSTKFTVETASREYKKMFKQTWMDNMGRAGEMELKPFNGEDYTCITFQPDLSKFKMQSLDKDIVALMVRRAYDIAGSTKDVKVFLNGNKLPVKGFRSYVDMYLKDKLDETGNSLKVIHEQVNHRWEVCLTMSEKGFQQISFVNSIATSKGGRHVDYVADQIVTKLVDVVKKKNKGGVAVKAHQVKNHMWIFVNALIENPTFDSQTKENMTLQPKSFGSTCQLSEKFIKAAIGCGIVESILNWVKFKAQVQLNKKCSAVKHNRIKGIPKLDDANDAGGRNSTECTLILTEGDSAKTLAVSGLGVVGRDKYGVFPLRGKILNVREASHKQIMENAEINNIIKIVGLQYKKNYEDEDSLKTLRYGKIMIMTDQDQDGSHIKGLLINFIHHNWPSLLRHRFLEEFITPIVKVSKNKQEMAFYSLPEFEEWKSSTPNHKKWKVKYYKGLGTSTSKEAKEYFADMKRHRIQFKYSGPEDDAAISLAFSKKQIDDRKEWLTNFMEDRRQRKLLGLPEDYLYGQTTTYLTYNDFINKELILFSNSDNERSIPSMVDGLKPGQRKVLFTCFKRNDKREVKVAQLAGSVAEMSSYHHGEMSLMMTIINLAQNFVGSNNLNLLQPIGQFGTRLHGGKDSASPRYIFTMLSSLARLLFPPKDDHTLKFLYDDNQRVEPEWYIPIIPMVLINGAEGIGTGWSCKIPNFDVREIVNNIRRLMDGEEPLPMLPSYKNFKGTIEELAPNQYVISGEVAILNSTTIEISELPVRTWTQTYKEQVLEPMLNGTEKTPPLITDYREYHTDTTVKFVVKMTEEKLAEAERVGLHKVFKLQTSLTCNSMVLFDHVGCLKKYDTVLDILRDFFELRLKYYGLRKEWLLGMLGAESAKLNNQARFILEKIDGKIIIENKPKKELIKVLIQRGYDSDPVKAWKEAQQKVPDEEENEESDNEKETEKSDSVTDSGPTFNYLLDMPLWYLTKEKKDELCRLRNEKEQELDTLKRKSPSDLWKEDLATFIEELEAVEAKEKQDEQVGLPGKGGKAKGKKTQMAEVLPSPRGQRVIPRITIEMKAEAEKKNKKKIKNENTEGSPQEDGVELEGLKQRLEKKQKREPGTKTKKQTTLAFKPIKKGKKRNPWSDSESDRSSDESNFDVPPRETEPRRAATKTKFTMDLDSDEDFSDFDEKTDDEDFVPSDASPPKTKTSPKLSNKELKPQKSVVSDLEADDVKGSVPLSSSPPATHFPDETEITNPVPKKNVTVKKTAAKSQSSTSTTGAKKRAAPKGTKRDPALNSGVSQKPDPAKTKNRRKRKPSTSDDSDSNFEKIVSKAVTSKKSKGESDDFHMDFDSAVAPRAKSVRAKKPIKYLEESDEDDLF
In short: (§1)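 Relaxation assay with 500 ng supercoiled pBR322 DNA and 1 unit of human Topo I or Topo II in reaction buffer (20 µL), run at 37 °C for 10-15 min. Reaction stopped with loading buffer, then 1% agarose gel in TAE at 80 V for 0.5 h. Gel stained with ethidium bromide and bands viewed under UV. Camptothecin (Topo I) and m-AMSA (Topo II) served as references.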

Calf thymus DNA [2] = experiment: Binding affinity to calf thymus DNA by UV-Vis absorption spectral analysis; assay type: nucleic-acid assay; details: Bos taurus
In short: (§2)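 Compound held at 10 μM and titrated with increasing calf thymus DNA in Tris-HCl buffer (pH 7.4). UV–visible absorption spectra recorded, and absorbance changes plotted against DNA concentration.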

HCT-116 = experiment: Antiproliferative activity against human HCT116 cells after 48 hrs by MTT assay; assay type: functional, cell-based; details: HCT-116, 48 h
U-937 [3] = experiment: Antiproliferative activity against human U937 cells after 48 hrs by MTT assay; assay type: functional, cell-based; details: U-937, 48 h
[4] = molecular target: T1, Protein deacetylase HDAC6 (Homo sapiens, UniProt Q9UBN7); experiment: Inhibition of HDAC6 (unknown origin) using Ac-peptide as substrate pretreated for 15 mins followed by substrate addition and measured after 1 hr by fluorescence assay
T1 sequence (Q9UBN7 whole entry): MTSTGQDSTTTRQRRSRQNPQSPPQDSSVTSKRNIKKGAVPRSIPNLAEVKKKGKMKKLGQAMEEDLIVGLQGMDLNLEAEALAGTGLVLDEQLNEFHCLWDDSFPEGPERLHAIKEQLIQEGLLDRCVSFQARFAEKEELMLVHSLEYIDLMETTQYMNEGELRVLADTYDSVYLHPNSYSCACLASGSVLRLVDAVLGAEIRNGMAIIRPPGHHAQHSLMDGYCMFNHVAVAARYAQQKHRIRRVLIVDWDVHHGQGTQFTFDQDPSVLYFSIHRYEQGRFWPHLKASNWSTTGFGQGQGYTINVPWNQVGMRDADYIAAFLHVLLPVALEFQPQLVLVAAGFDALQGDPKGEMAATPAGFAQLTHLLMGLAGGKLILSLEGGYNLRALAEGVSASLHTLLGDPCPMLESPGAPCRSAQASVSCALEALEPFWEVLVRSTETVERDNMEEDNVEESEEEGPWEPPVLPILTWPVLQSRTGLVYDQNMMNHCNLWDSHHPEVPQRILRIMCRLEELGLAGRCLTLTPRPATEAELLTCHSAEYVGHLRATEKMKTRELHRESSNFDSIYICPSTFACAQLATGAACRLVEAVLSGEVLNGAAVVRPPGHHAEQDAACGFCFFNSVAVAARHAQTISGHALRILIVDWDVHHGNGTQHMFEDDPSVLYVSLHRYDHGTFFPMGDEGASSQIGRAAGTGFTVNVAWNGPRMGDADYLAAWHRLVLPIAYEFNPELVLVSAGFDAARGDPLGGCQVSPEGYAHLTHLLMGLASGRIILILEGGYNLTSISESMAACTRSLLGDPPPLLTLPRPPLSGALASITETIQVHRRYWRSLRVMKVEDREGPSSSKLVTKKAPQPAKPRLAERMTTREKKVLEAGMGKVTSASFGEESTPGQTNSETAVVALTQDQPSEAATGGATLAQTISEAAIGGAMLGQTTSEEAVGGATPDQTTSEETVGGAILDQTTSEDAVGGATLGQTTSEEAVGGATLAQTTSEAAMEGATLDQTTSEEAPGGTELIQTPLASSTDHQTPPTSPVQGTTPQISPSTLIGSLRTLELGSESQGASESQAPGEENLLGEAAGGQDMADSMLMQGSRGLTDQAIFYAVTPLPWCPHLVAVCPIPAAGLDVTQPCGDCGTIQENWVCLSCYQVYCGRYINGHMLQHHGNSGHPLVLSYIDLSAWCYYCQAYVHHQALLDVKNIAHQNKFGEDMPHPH

Histone deacetylase 1 = Histone deacetylase 1 (Homo sapiens, UniProt Q13547); experiment: Inhibition of HDAC1 (unknown origin) using Ac-peptide as substrate pretreated for 15 mins followed by substrate addition and measured after 1 hr by fluorescence assay
Histone deacetylase 1, sequence (Q13547 whole entry): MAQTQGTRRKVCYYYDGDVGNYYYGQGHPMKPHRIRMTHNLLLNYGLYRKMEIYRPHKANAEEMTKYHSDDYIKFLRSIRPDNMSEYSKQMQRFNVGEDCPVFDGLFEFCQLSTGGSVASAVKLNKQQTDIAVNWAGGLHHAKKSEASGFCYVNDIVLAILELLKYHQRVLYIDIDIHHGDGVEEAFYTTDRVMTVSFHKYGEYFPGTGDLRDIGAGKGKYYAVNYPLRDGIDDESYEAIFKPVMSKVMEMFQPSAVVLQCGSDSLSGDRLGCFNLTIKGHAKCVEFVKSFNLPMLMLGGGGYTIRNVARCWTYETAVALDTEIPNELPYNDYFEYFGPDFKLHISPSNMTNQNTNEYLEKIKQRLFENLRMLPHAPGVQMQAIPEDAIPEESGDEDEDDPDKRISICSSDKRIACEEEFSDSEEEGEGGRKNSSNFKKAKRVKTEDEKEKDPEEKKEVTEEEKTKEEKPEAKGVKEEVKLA

[5] = molecular target: T2, DNA topoisomerase 1 (Homo sapiens) (UniProt P11387); experiment: Inhibition of human topoisomerase 1 assessed as reduction in supercoiled pBR322 plasmid DNA relaxation at 100 uM after 10 to 15 mins by ethidium bromide staining based agarose gel electrophoresis; in short: as §1
T2 sequence (whole entry): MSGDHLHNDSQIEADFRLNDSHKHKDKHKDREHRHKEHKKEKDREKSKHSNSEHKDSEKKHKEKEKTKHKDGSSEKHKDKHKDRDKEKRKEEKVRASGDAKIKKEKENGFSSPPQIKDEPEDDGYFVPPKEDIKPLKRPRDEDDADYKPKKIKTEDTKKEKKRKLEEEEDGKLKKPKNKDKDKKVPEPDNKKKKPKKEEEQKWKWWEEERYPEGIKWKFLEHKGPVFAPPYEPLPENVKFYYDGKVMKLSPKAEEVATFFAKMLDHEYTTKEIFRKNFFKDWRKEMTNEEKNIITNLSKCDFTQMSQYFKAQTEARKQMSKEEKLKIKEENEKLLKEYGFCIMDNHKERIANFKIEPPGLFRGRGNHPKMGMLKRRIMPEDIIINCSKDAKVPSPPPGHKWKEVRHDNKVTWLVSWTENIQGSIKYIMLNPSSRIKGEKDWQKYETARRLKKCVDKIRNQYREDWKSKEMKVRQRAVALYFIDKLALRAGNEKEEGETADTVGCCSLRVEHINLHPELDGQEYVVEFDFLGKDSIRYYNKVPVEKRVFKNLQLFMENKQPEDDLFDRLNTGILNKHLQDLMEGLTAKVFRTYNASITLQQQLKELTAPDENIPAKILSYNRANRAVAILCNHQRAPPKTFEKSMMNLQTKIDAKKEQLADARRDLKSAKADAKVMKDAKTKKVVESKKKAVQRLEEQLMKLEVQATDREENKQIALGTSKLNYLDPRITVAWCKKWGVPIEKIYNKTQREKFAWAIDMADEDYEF

U-937 [6] = experiment: Induction of apoptosis in human U937 cells assessed as increase in cleaved caspase 7 levels up to 2.5 uM after 36 hrs by Western blot analysis; assay type: functional, cell-based
In short: (§3)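 U937 cells exposed to 0, 0.1, 0.5, 1 and 2.5 μM for 36 h. Cells lysed at 0 °C for 0.5 h, protein measured by BCA, and lysates run on 12% SDS-PAGE and transferred to PVDF. Blocking in 5% milk, primary antibodies (1:1000) at 4 °C overnight, HRP secondary for 2 h, ECL detection.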

Calf thymus DNA [7] = experiment: Binding affinity to calf thymus DNA by fluorescence emission spectral analysis; assay type: nucleic-acid assay; details: Bos taurus
U-937 [8] = experiment: Induction of apoptosis in human U937 cells assessed as increase in cleaved caspase 8 levels up to 2.5 uM after 36 hrs by Western blot analysis; assay type: functional, cell-based; in short: as §3
U-937 [9] = experiment: Induction of apoptosis in human U937 cells assessed as increase in cleaved caspase 9 levels up to 2.5 uM after 36 hrs by Western blot analysis; assay type: functional, cell-based; in short: as §3
Calf thymus DNA [10] = experiment: Binding affinity to calf thymus DNA assessed as maximum absorption peak at 10 uM by UV-Vis absorption spectral analysis; assay type: nucleic-acid assay; details: Bos taurus; in short: as §2
Calf thymus DNA [11] = experiment: Binding affinity to calf thymus DNA assessed as assessed as bathochromic shift at 10 uM by UV-Vis absorption spectral analysis; assay type: nucleic-acid assay; details: Bos taurus; in short: as §2
U-937 [12] = experiment: Induction of apoptosis in human U937 cells assessed as increase in cleaved caspase 3 levels up to 2.5 uM after 36 hrs by Western blot analysis; assay type: functional, cell-based; in short: as §3

Row | SMILES | IC50 (MDA-MB-231) [nM] | inhibition [1] | IC50 (U-937 [3]) [nM] | IC50 [4] [nM] | IC50 (Histone deacetylase 1) [nM] | further results
1 | O=C(CCCCCCC(=O)Nc1ccccc1)NO [VORINOSTAT] | 4930 |  |  |  |  | 
2 | COc1cc(NS(C)(=O)=O)ccc1Nc1c2ccccc2nc2ccccc12 [AMSACRINE] | 10000 | Active |  |  |  | Kb (Calf thymus DNA [2]): 1.36 ×10⁵ /M; IC50 (HCT-116): < 1000 nM
3 | COC(=O)CCc1ccc(Nc2c3ccccc3nc3ccccc23)cc1 |  |  | 3870 |  |  | 
4 | O=C(CCCCCCn1cc(-c2ccc(Nc3c4ccccc4nc4ccccc34)cc2)nn1)NOC1CCCCO1 (configuration not stated) |  |  | 21400 |  |  | 
5 | COc1ccc2nc3cc(Cl)ccc3c(Nc3ccc(-c4cn(CCCCCC(=O)NO)nn4)cc3)c2c1 |  | Active | 3550 | 29 | 306 | 
6 | O=C(CCc1ccc(Nc2c3ccccc3nc3ccccc23)cc1)NO | 29100 | Active | 750 | 99.3 | 134 | IC50 (HCT-116): 1880 nM; inhibition [5]: Active
7 | O=C(CCCCCCn1cc(-c2cccc(Nc3c4ccccc4nc4ccccc34)c2)nn1)NO |  | Active | 1240 | 5 | 5.1 | 
8 | O=C(CCCCCn1cc(-c2cccc(Nc3c4ccccc4nc4ccccc34)c2)nn1)NO |  | Active | 2670 | 3.4 | 14.1 | 
9 | COc1ccc2nc3cc(Cl)ccc3c(Nc3cccc(-c4cn(CCCCCC(=O)NO)nn4)c3)c2c1 |  | Active | 2940 | 13.3 | 224 | 
10 | O=C(CCCCCn1cc(-c2ccc(Nc3c4ccccc4nc4ccccc34)cc2)nn1)NO |  | Active | 1340 | 2.6 | 8.2 | 
11 | O=C(CCCCCCn1cc(-c2ccc(Nc3c4ccccc4nc4ccccc34)cc2)nn1)NO | 7090 | Active | 900 | 2.9 | 3.9 | Activity (U-937 [6]): Active; Kq (Calf thymus DNA [7]): 1.56 ×10⁵ /M; Activity (U-937 [8]): Active; Activity (U-937 [9]): Active; Kb (Calf thymus DNA [2]): 1.67 ×10⁵ /M; IC50 (HCT-116): 2110 nM; Activity (Calf thymus DNA [10]): 430 nm; Activity (Calf thymus DNA [11]): Active; Activity (U-937 [12]): Active
12 | COc1ccc2nc3cc(Cl)ccc3c(Nc3ccc(CCC(=O)NO)cc3)c2c1 |  | Active | 1120 | 80.8 | 66.2 | 
